Source: ChEMBL document CHEMBL4689842, “EUbOPEN Chemogenomics Library wave 1” (2021)
Values joined by “and” are separate entries in the source; they are usually repeats but may differ in a detail not shown here. Equal entries are not always repeated.

System: Fibroblast
Experiment: Multiplex assay against human fibroblast
Format: toxicity, cell-based
Summary of the method: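 Values for tubulin, mitochondrial-mass and membrane-permeability phenotypes are per cents of cells with healthy nuclei. These cells were identified by CellPathfinder machine-learning gating of live cells that had been stained at seeding with Hoechst33342, BioTracker Green Microtubule Cytoskeleton Dye, MitoTracker Red and Annexin V Alexa Fluor 680 and imaged on a CQ1 microscope at 37°C and 5% CO2 after compound addition. The gating first set Hoechst high-intensity objects apart from normal cells, then split normal cells into healthy, pyknosed or fragmented nuclei, and pyknosed cells into mitotic or apoptotic.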

[1] = 12 h, 1 µM, compound concentration 1 uM, replicate 1
[2] = 12 h, 1 µM, compound concentration 1 uM, replicate 2
[3] = 12 h, 10 µM, compound concentration 10 uM, replicate 1
[4] = 12 h, 10 µM, compound concentration 10 uM, replicate 2
[5] = 24 h, 1 µM, compound concentration 1 uM, replicate 1
[6] = 24 h, 1 µM, compound concentration 1 uM, replicate 2
[7] = 24 h, 10 µM, compound concentration 10 uM, replicate 1
[8] = 24 h, 10 µM, compound concentration 10 uM, replicate 2
[9] = 48 h, 1 µM, compound concentration 1 uM, replicate 1
[10] = 48 h, 1 µM, compound concentration 1 uM, replicate 2
[11] = 48 h, 10 µM, compound concentration 10 uM, replicate 1
[12] = 48 h, 10 µM, compound concentration 10 uM, replicate 2

CC(C)CC(=O)Nc1[nH]nc2c1CN(C(=O)C1CCN(C)CC1)C2(C)C [PHA-793887]
Population Apoptotic (%) [1]: 81% | Population Fragmented Nuclei (%) [1]: 21% | Population Healthy Nuclei (%) [1]: 60% | Population Hoechst High Intensity Objects (%) [1]: 11% | Population Membrane Permeable-Phenotype (%) [1]: 4% | Population Mitochondria Different-Phenotype (%) [1]: 3% | Population Mitotic Cells (%) [1]: 18% | Population Normal (%) [1]: 88% | Population Pyknosed Nuclei (%) [1]: 18% | Population Tubulin-Different-Phenotype (%) [1]: 4% | Total Cell Count [1]: 233 | Population Apoptotic (%) [2]: 50% | Population Fragmented Nuclei (%) [2]: 48% | Population Healthy Nuclei (%) [2]: 31% | Population Hoechst High Intensity Objects (%) [2]: 46% | Population Membrane Permeable-Phenotype (%) [2]: 22% | Population Mitochondria Different-Phenotype (%) [2]: 44% | Population Mitotic Cells (%) [2]: 50% | Population Normal (%) [2]: 53% | Population Pyknosed Nuclei (%) [2]: 20% | Population Tubulin-Different-Phenotype (%) [2]: 22% | Total Cell Count [2]: 54 | Population Apoptotic (%) [3]: 73% | Population Fragmented Nuclei (%) [3]: 23% | Population Healthy Nuclei (%) [3]: 66% | Population Hoechst High Intensity Objects (%) [3]: 12% | Population Membrane Permeable-Phenotype (%) [3]: 4% | Population Mitochondria Different-Phenotype (%) [3]: 7% | Population Mitotic Cells (%) [3]: 26% | Population Normal (%) [3]: 87% | Population Pyknosed Nuclei (%) [3]: 10% | Population Tubulin-Different-Phenotype (%) [3]: 4% | Total Cell Count [3]: 277 | Population Apoptotic (%) [4]: 33% | Population Fragmented Nuclei (%) [4]: 68% | Population Healthy Nuclei (%) [4]: 24% | Population Hoechst High Intensity Objects (%) [4]: 33% | Population Membrane Permeable-Phenotype (%) [4]: 20% | Population Mitochondria Different-Phenotype (%) [4]: 40% | Population Mitotic Cells (%) [4]: 66% | Population Normal (%) [4]: 66% | Population Pyknosed Nuclei (%) [4]: 7% | Population Tubulin-Different-Phenotype (%) [4]: 30% | Total Cell Count [4]: 62 | Population Apoptotic (%) [5]: 71% | Population Fragmented Nuclei (%) [5]: 20% | Population Healthy Nuclei (%) [5]: 65% | Population Hoechst High Intensity Objects (%) [5]: 13% | Population Membrane Permeable-Phenotype (%) [5]: 6% | Population Mitochondria Different-Phenotype (%) [5]: 1% | Population Mitotic Cells (%) [5]: 28% | Population Normal (%) [5]: 86% | Population Tubulin-Different-Phenotype (%) [5]: 3% | Total Cell Count [5]: 225 | Population Apoptotic (%) [6]: 66% | Population Fragmented Nuclei (%) [6]: 57% | Population Healthy Nuclei (%) [6]: 28% | Population Hoechst High Intensity Objects (%) [6]: 37% | Population Membrane Permeable-Phenotype (%) [6]: 16% | Population Mitochondria Different-Phenotype (%) [6]: 25% | Population Mitotic Cells (%) [6]: 33% | Population Normal (%) [6]: 62% | Population Pyknosed Nuclei (%) [6]: 14% | Population Tubulin-Different-Phenotype (%) [6]: 16% | Total Cell Count [6]: 67 | Population Apoptotic (%) [7]: 61% | Population Fragmented Nuclei (%) [7]: 23% | Population Healthy Nuclei (%) [7]: 64% | Population Hoechst High Intensity Objects (%) [7]: 11% | Population Membrane Permeable-Phenotype (%) [7]: 3% | Population Mitochondria Different-Phenotype (%) [7]: 6% | Population Mitotic Cells (%) [7]: 38% | Population Normal (%) [7]: 88% | Population Pyknosed Nuclei (%) [7]: 12% | Population Tubulin-Different-Phenotype (%) [7]: 6% | Total Cell Count [7]: 284 | Population Apoptotic (%) [8]: 100% | Population Fragmented Nuclei (%) [8]: 72% | Population Healthy Nuclei (%) [8]: 20% | Population Hoechst High Intensity Objects (%) [8]: 32% | Population Membrane Permeable-Phenotype (%) [8]: 0% | Population Mitochondria Different-Phenotype (%) [8]: 11% | Population Mitotic Cells (%) [8]: 0% | Population Normal (%) [8]: 67% | Population Pyknosed Nuclei (%) [8]: 6% | Population Tubulin-Different-Phenotype (%) [8]: 22% | Total Cell Count [8]: 64

Cc1cc(NC(=O)c2cccc(S(F)(F)(F)(F)F)c2)cc(-n2ccn3nc(-c4cccnc4)cc23)c1 [BAY-309]
Population Apoptotic (%) [3]: 72% and 60% | Population Fragmented Nuclei (%) [3]: 29% and 25% | Population Healthy Nuclei (%) [3]: 45% and 52% | Population Hoechst High Intensity Objects (%) [3]: 11% and 13% | Population Mitochondria Different-Phenotype (%) [3]: 16% and 14% | Population Mitotic Cells (%) [3]: 27% and 39% | Population Normal (%) [3]: 88% and 86% | Population Pyknosed Nuclei (%) [3]: 25% and 22% | Total Cell Count [3]: 260 and 213 | Population Apoptotic (%) [4]: 54% and 62% | Population Fragmented Nuclei (%) [4]: 66% and 44% | Population Healthy Nuclei (%) [4]: 20% and 40% | Population Hoechst High Intensity Objects (%) [4]: 29% and 31% | Population Membrane Permeable-Phenotype (%) [4]: 16% and 20% | Population Mitochondria Different-Phenotype (%) [4]: 33% and 35% | Population Mitotic Cells (%) [4]: 45% and 37% | Population Normal (%) [4]: 70% and 68% | Population Pyknosed Nuclei (%) [4]: 12% and 16% | Population Tubulin-Different-Phenotype (%) [4]: 50% and 80% | Total Cell Count [4]: 122 and 73 | Population Apoptotic (%) [7]: 80% and 62% | Population Fragmented Nuclei (%) [7]: 24% and 21% | Population Healthy Nuclei (%) [7]: 47% and 56% | Population Hoechst High Intensity Objects (%) [7]: 16% and 15% | Population Mitotic Cells (%) [7]: 19% and 37% | Population Normal (%) [7]: 83% and 84% | Population Pyknosed Nuclei (%) [7]: 28% and 21% | Population Tubulin-Different-Phenotype (%) [7]: 83% and 28% | Total Cell Count [7]: 241 and 216 | Population Apoptotic (%) [8]: 60% and 90% | Population Fragmented Nuclei (%) [8]: 66% and 57% | Population Healthy Nuclei (%) [8]: 20% and 26% | Population Hoechst High Intensity Objects (%) [8]: 36% and 25% | Population Membrane Permeable-Phenotype (%) [8]: 11% and 0% | Population Mitochondria Different-Phenotype (%) [8]: 29% and 22% | Population Normal (%) [8]: 63% and 75% | Population Pyknosed Nuclei (%) [8]: 12% and 15% | Population Tubulin-Different-Phenotype (%) [8]: 41% | Total Cell Count [8]: 128 and 92

Cc1ccccc1C(c1ccccc1C)N1C2CCC1CC(O)(c1ccccc1)C2 (stereo not given)
Population Apoptotic (%) [1]: 68% | Population Fragmented Nuclei (%) [1]: 14% | Population Healthy Nuclei (%) [1]: 40% | Population Mitotic Cells (%) [1]: 31% | Population Normal (%) [1]: 84% | Population Pyknosed Nuclei (%) [1]: 44% | Total Cell Count [1]: 127 | Population Apoptotic (%) [2]: 50% | Population Fragmented Nuclei (%) [2]: 9% | Population Healthy Nuclei (%) [2]: 81% | Population Hoechst High Intensity Objects (%) [2]: 9% | Population Mitotic Cells (%) [2]: 50% | Population Normal (%) [2]: 90% | Population Pyknosed Nuclei (%) [2]: 9% | Total Cell Count [2]: 80 | Population Apoptotic (%) [3]: 63% | Population Fragmented Nuclei (%) [3]: 23% | Population Healthy Nuclei (%) [3]: 44% | Population Mitotic Cells (%) [3]: 36% | Population Normal (%) [3]: 85% | Population Pyknosed Nuclei (%) [3]: 32% | Total Cell Count [3]: 161 | Population Apoptotic (%) [4]: 40% | Population Healthy Nuclei (%) [4]: 81% | Population Mitotic Cells (%) [4]: 60% | Population Normal (%) [4]: 86% | Total Cell Count [4]: 71 | Population Apoptotic (%) [5]: 62% | Population Healthy Nuclei (%) [5]: 55% | Population Hoechst High Intensity Objects (%) [5]: 20% | Population Mitotic Cells (%) [5]: 37% | Population Normal (%) [5]: 79% | Population Pyknosed Nuclei (%) [5]: 28% | Total Cell Count [5]: 107 | Population Fragmented Nuclei (%) [6]: 9% | Population Healthy Nuclei (%) [6]: 77% | Population Hoechst High Intensity Objects (%) [6]: 4% | Population Mitotic Cells (%) [6]: 80% | Population Normal (%) [6]: 95% | Total Cell Count [6]: 89 | Population Apoptotic (%) [7]: 47% | Population Fragmented Nuclei (%) [7]: 23% | Population Healthy Nuclei (%) [7]: 47% | Population Hoechst High Intensity Objects (%) [7]: 8% | Population Mitotic Cells (%) [7]: 52% | Population Normal (%) [7]: 91% | Population Pyknosed Nuclei (%) [7]: 28% | Total Cell Count [7]: 159 | Population Apoptotic (%) [8]: 50% | Population Fragmented Nuclei (%) [8]: 20% | Population Healthy Nuclei (%) [8]: 65% | Population Mitotic Cells (%) [8]: 50% | Population Normal (%) [8]: 93% | Total Cell Count [8]: 85 | Population Apoptotic (%) [9]: 61% | Population Fragmented Nuclei (%) [9]: 30% | Population Healthy Nuclei (%) [9]: 51% | Population Hoechst High Intensity Objects (%) [9]: 16% | Population Mitotic Cells (%) [9]: 38% | Population Normal (%) [9]: 83% | Total Cell Count [9]: 121 | Population Apoptotic (%) [10]: 0% | Population Fragmented Nuclei (%) [10]: 60% | Population Healthy Nuclei (%) [10]: 40% | Population Hoechst High Intensity Objects (%) [10]: 0% | Population Mitotic Cells (%) [10]: 0% | Population Normal (%) [10]: 100% | Population Pyknosed Nuclei (%) [10]: 0% | Total Cell Count [10]: 5 | Population Apoptotic (%) [11]: 40% | Population Fragmented Nuclei (%) [11]: 30% | Population Healthy Nuclei (%) [11]: 59% | Population Mitotic Cells (%) [11]: 60% | Population Normal (%) [11]: 92% | Population Pyknosed Nuclei (%) [11]: 9% | Total Cell Count [11]: 170 | Population Apoptotic (%) [12]: 100% | Population Fragmented Nuclei (%) [12]: 35% | Population Healthy Nuclei (%) [12]: 62% | Population Hoechst High Intensity Objects (%) [12]: 4% | Population Mitotic Cells (%) [12]: 0% | Population Normal (%) [12]: 95% | Population Pyknosed Nuclei (%) [12]: 1% | Total Cell Count [12]: 118
